According to article PMC3263826 (ACS medicinal chemistry letters, 2011):

Assays:
[1] = target: T1, rat MAO A (Rattus norvegicus, UniProt P21396); test: Inhibition of purified recombinant rat MAO A; assay type: biochemical; conditions: accessible concentration range (~100 μM)
T1 sequence (P21396 1-526): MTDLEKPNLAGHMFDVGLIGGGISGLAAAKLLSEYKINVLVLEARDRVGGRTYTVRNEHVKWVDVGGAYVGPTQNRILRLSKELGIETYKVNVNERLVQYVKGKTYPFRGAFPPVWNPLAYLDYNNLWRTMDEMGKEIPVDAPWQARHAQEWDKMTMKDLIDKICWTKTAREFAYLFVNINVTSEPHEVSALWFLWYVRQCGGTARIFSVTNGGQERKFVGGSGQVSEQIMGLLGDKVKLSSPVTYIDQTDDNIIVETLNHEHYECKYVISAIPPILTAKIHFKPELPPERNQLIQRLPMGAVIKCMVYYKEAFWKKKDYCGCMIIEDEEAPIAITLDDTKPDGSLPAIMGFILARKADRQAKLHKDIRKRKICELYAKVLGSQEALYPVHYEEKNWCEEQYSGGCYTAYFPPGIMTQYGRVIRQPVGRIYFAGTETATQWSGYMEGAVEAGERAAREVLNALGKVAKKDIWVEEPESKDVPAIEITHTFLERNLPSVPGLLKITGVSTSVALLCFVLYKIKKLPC

[2] = target: human histone demethylase LSD1 (Homo sapiens, UniProt O60341); test: Inhibition of human histone demethylase LSD1; assay type: biochemical; conditions: concentrations up to 100 μM
Procedure, shortened: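 Enzyme is recombinant human LSD1 purified as a complex with CoREST. Test compound was assayed at concentrations up to 100 μM.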

[3] = target: T2, human MAO A (Homo sapiens, UniProt P21397); test: Inhibition of purified recombinant human MAO A; assay type: biochemical; conditions: for inhibition pattern with MAO A: species not given
T2 sequence (P21397 1-527): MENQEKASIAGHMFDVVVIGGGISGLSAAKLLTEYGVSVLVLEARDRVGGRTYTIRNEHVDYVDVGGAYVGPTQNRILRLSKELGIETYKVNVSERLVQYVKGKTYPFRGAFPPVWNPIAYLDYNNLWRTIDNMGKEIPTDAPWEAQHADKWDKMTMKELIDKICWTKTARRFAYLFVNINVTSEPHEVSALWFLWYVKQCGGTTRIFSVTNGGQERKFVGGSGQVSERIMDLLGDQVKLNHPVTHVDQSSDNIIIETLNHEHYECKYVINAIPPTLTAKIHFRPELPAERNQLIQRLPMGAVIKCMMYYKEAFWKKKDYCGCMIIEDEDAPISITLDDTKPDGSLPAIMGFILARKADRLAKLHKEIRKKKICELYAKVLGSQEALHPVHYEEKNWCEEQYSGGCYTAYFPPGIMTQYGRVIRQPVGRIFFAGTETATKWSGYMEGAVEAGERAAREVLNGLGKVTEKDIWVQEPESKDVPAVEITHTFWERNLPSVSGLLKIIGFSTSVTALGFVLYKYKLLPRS

[4] = target: T3, human MAO B (Homo sapiens, UniProt P27338); test: Inhibition of purified recombinant human MAO B; assay type: biochemical; conditions: for inhibition pattern with MAO B: species not given
T3 sequence (P27338 1-520): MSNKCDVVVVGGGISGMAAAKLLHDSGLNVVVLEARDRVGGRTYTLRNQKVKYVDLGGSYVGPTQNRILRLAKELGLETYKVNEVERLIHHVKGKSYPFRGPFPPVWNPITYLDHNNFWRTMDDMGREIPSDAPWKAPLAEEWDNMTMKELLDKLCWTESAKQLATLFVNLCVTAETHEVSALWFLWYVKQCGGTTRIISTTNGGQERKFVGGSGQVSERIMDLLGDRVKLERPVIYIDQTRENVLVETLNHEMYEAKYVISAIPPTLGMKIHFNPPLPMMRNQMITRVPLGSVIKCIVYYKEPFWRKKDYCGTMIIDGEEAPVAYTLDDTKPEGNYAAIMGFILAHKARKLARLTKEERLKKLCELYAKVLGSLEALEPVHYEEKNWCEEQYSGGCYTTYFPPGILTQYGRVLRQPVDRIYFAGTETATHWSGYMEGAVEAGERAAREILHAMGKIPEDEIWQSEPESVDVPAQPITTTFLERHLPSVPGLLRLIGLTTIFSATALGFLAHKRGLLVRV

[5] = test system: MPTP-mouse model for Parkinson's disease; conditions: cited from earlier work
[6] = cited from earlier work

Compound | inhibitory activity against rat MAO A [1] | inhibition of LSD1 [2] | inhibitory activity against human MAO A ([3]; accessible concentration range (~100 μM)) | inhibition pattern with MAO B [4] | neuroprotection in MPTP-mouse model [5] | brain (therapeutic neuroprotective) concentration ([6]; monkey, in vivo) | plasma concentration ([6]; monkeys with induced symptoms characteristic of Parkinson's disease) | inhibition pattern with MAO A [3] | substrate of MAO A ([3]; time course of hours) | substrate of MAO B ([4]; time course of hours)
CCc1ccc(CCOc2ccc(CC3SC(=O)NC3=O)cc2)nc1 (centres unmarked) [Pioglitazone, pioglitazone] | does not exhibit any inhibitory activity | No inhibition | does not exhibit any inhibitory activity | competitively | effective neuroprotectant | ~ 0.14 μM | ~ 4.9 μM |  |  | 
CN(CCOc1ccc(CC2SC(=O)NC2=O)cc1)c1ccccn1 (centres unmarked) [Rosiglitazone, rosiglitazone] |  | No inhibition |  | competitively |  |  |  | competitively | very slow substrate | very slow substrate
Cc1c(C)c2c(c(C)c1O)CCC(C)(COc1ccc(CC3SC(=O)NC3=O)cc1)O2 (centres unmarked) [Troglitazone, troglitazone] |  |  |  | non-competitive |  |  |  | non-competitive |  | 
